Data published in the array DNA melting data of Ke et al. (doi:10.1101/2024.01.08.574731).

Columns and labels:
[1] = melting temperature; fluorescence melt of hairpins on a sequencing array, two-state fit, raised by 9.35 °C to match UV melts; conditions: sodium 0.088 M
In short: (§1)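 Cy3 fluorescence of library hairpins on a sequenced MiSeq flow cell, with annealed Cy3 and quencher oligos, was imaged in 50 mM Na-HEPES pH 8.0, 25 mM NaCl in 2.5 °C steps up to 60 °C. Signals were normalised to pre-quench Cy3 and to control variants. Melting temperature and folding enthalpy came from bootstrapped two-state fits, inverse-variance combined over four replicates. Fitted temperatures were raised by 9.35 °C to match UV melts.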

[2] = folding enthalpy; higher = less favourable; fluorescence melt of hairpins on a sequencing array, two-state fit; conditions: sodium 0.088 M
In short: as §1

Sequence	Tm [1]	folding enthalpy [2]
GCGAAAGGAAACTTTTGC ((.((((....)))).))	45.9 °C	-32.1 kcal/mol
GCGAACAATCGC ((((....))))	39.9 °C	-18.3 kcal/mol
GCGAACAGTCGC ((((....))))	42.1 °C	-16.4 kcal/mol
GCGAACATCGC ((((...))))	45.6 °C	-17.1 kcal/mol
GCGAACATTCGC ((((....))))	48.2 °C	-21.4 kcal/mol
GCGAACCTTCGC ((((....))))	50.3 °C	-24.2 kcal/mol
GCGAACGAAAGTTAGCGC ((((((....)))..)))	55.8 °C	-31 kcal/mol
GCGAACGAAAGTTTCCGC ((((((....)))..)))	36.2 °C	-21.1 kcal/mol
GCGAACGGAAACATCCGC (((.(.(....).).)))	20.9 °C	-7.45 kcal/mol
GCGAACTTTCGC ((((....))))	51.1 °C	-20 kcal/mol
GCGAAGATTCGC ((((....))))	49 °C	-21.8 kcal/mol
GCGAAGCGAAAGCCTAGC ((.(.((....)).).))	40.2 °C	-7.6 kcal/mol
GCGAAGCGAAAGCCTTGC ((.(.((....)).).))	36.3 °C	-7.85 kcal/mol
GCGAAGCGAAAGCTGCGC (((.(((....))).)))	67.7 °C	-23.6 kcal/mol
GCGAAGCGAAAGCTTAGC ((.((((....)))).))	56 °C	-16.1 kcal/mol
GCGAAGGAAACTTCGC ((((((....))))))	63.7 °C	-34.8 kcal/mol
GCGAAGGGTCGC ((((....))))	48.2 °C	-12.1 kcal/mol
GCGAATATCGC ((((...))))	46.5 °C	-16.6 kcal/mol
GCGAATCATCGC ((((....))))	47.6 °C	-23.6 kcal/mol
GCGAATCGAAAGATCCGC (((.(((....))).)))	52.3 °C	-47 kcal/mol
GCGAATGAAAATTCGC ((((((....))))))	65 °C	-36.3 kcal/mol
GCGAATGGAAACACTCGC ((((.((....)).))))	46.2 °C	-35.2 kcal/mol
GCGAATGGAAACGTTTGC ((.((.(....).)).))	36 °C	-30.7 kcal/mol
GCGAATTTTCGC ((((....))))	53.2 °C	-29.5 kcal/mol

Sequence	Tm [1]	folding enthalpy [2]
GCGACAACTCGC ((((....))))	41.7 °C	-21.2 kcal/mol
GCGACACGAAAGTGCCGC (((.(((....))).)))	64.3 °C	-38.8 kcal/mol
GCGACACTTCGC ((((....))))	52.1 °C	-26.7 kcal/mol
GCGACAGGAAACTGTTGC ((.((((....)))).))	54.9 °C	-34.4 kcal/mol
GCGACAGGTCGC ((((....))))	56.2 °C	-27.1 kcal/mol
GCGACAGTCGC ((((...))))	46.7 °C	-27.8 kcal/mol
GCGACCACTCGC ((((....))))	47 °C	-25.4 kcal/mol
GCGACCGAAAGGTACCGC ((((((....)))..)))	47.2 °C	-21.9 kcal/mol
GCGACCGAAAGGTGACGC ((((((....)))..)))	52 °C	-26.7 kcal/mol
GCGACCGAAAGGTTCCGC ((((((....)))..)))	43.5 °C	-18.8 kcal/mol
GCGACCGAAAGGTTCGC ((((((....))).)))	65.6 °C	-33 kcal/mol
GCGACCGATCGC ((((....))))	45.6 °C	-21.4 kcal/mol
GCGACCGCGAAAGCGCGC (((..(((....))))))	56.1 °C	-15.4 kcal/mol
GCGACCGGAAACAGTCGC (((((.(....).)))))	55.1 °C	-39.2 kcal/mol
GCGACCGTTCGC ((((....))))	49.1 °C	-22.8 kcal/mol
GCGACCTCGAAAGAGCGC (((..(((....))))))	49.1 °C	-31.1 kcal/mol
GCGACCTTTCGC ((((....))))	47 °C	-21.4 kcal/mol
GCGACGACGAAAGTCCGC (((..(((....))))))	51.4 °C	-24.7 kcal/mol
GCGACGCATCGC ((((....))))	49.8 °C	-16 kcal/mol
GCGACGCGAAAGCAACGC (((..((....))..)))	54.2 °C	-16.8 kcal/mol
GCGACGCGAAAGCATCGC ((((.((....)).))))	66.9 °C	-43.2 kcal/mol
GCGACGCGAAAGCATTGC ((.(.((....)).).))	40.5 °C	-19.2 kcal/mol
GCGACGCGAAAGCGAAGC ((..(((....)))..))	66.2 °C	-36.5 kcal/mol
